A selection: hits, their analogues and other compounds. The true share with any hit is near 2.8%.
PAFAH1B2 FP inh – blocks human PAF acetylhydrolase 1b catalytic subunit 2. P68402. recombinant PAFAH1B2, FP-rhodamine activity probe, fluorescence polarization. inhibition, % at 3.39 µM. 1.2% of 340,000 active. AID 492953;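 active = inhibition above the mean of all tested compounds plus 3 SD, cut at about 24% in these data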
Target sequence (P68402 whole entry, looked up): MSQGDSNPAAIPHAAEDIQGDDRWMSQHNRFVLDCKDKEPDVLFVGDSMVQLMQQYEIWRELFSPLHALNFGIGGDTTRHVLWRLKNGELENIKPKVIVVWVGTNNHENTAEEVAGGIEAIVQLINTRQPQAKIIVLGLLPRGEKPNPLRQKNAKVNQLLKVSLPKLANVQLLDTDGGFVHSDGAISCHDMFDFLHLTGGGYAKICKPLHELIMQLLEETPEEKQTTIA
pPAFAH inh – inhibitors of human plasma PAF acetylhydrolase (pPAFAH). Q13093. recombinant pPAFAH, FP-rhodamine probe fluorescence polarization. inhibition, % at 3.39 µM. 1.5% of 330,000 active. AID 463082;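 active = inhibition above the mean inhibition across the screen plus 3 SD, cut at about 25% in these data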;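 also: inhibitors block binding of the rhodamine activity-based probe so polarization drops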
Target sequence (Q13093 whole entry, looked up): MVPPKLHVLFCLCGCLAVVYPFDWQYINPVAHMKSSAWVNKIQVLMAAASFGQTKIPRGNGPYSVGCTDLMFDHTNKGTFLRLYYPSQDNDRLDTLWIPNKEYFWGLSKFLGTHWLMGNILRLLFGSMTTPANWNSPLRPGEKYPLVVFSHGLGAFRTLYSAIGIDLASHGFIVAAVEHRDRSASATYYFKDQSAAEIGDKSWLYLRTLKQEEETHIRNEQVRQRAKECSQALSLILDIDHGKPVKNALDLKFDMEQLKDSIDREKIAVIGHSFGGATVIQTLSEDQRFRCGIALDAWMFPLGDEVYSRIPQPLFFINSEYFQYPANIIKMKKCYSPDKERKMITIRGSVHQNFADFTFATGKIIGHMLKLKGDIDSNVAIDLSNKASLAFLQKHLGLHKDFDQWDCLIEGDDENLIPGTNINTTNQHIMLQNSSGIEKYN
ASAP1 GAP inh – inhibitors of human ASAP1 ArfGAP activity; ASAP1-stimulated ARF1 GTP hydrolysis, GDP FP detection; inhibition, % at 16.5 µM; 0.19% of 360,000 active; AID 624377; in the data active = inhibition above about 25%
ARFGAP1 inh – rat ARFGAP1 inhibition. 0.26% of 360,000 active. Q62848. Arfgap1-stimulated ARF1 GTP hydrolysis, GDP FP detection. inhibition, % at 16.5 µM;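 active = inhibition above a per-plate limit, mean inhibition of low control wells plus 3 SD, cut at about 25% in these data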
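System: truncated rat Arfgap1 GAP domain / Medium: HEPES-based buffer, pH 7.5 / Also added: N-terminally truncated human ARF1-GTP substrate / Incubation: enzyme reaction 120 min at 25 °C after 20 min preincubation / Measured by: FP of antibody-bound GDP Alexa 633 tracer, ex 620/em 688 nm / Replicates: singlicate, each compound tested once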
PAFAH1B3 inh – inhibitors of human PAFAH1B3; Q15102; recombinant PAFAH1B3, FP-rhodamine probe, fluorescence polarization; inhibition, % at 3.39 µM; 0.28% of 340,000 active; AID 492972;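 active = inhibition above the screen-wide average of all tested compounds plus 3 SD, cut at about 25% in these data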
PAFAH2 FP inh – PAFAH2 (human) inhibition; recombinant PAFAH2, FP-rhodamine activity probe, fluorescence polarization; 0.99% of 340,000 active; AID 492956; inhibition, % at 3.39 µM; Q99487;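 active = inhibition above the mean over all tested compounds plus 3 SD, cut at about 30% in these data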;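 also: inhibitors block probe labeling of enzyme so polarization drops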
PAFAH2 confirm – confirmation of human PAFAH2 inhibitors; shares compounds with PAFAH2 FP inh; recombinant PAFAH2, FP-rhodamine activity probe, fluorescence polarization; inhibition, % at 3.39 µM; 65% of 2,300 active;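 active = mean inhibition over three repeats above a set limit taken from the earlier primary screen, cut at about 30% in these data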;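 also: inhibitor blocks binding of rhodamine activity probe so polarization falls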
ASAP1 inh confirm – confirmation of human ASAP1 inhibitors. shares compounds with ASAP1 GAP inh. ASAP1-stimulated Arf1 GTPase, GDP fluorescence polarization. inhibition, % at 16.5 µM. 37% of 620 active;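 active = mean inhibition over triplicates exceeds the hit threshold derived for the earlier primary screening run, cut at about 25% in these data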
Numbers stand for hits; n = inactive; x = no result shown.

SMILES | PAFAH1B2 FP inh | pPAFAH inh | ASAP1 GAP inh | ARFGAP1 inh | PAFAH1B3 inh | PAFAH2 FP inh | PAFAH2 confirm | others
COc1cc2c(cc1OC)CN(C(=O)/C=C/c1ccc(F)cc1)CC2 | n | n | n | n | n | n | x
CC(C)=CC(=O)OCC(=O)Nc1cc(C)ccc1C | n | n | n | n | n | 30 | n
CCOC(=O)N1CCN(C(=O)c2ccc(CS(=O)c3cccc(C)c3)o2)CC1 (centres undefined) | x | x | n | n | x | x | x
COCc1cccc(-c2csc(C(C)(NC(C)=O)c3ccc(OC)cc3)n2)c1 (centres undefined) | x | x | n | n | x | x | x
O=C(COC(=O)C1CC2CCCC(C1)C2=O)NC1CCCCC1 (centres undefined) | n | n | 25.8 | n | n | 63.0 | 54.9 | ASAP1 inh confirm=n
CCOCC(=O)Nc1cccc(OC)c1 | n | n | n | n | n | n | x
O=S(=O)(Nc1cccc(S(=O)(=O)N2CCCC2)c1)c1ccccc1F | n | n | n | n | n | n | x
COc1ccccc1NC(=O)c1ccc(NC(=O)COC(=O)c2cncc(Br)c2)cc1 | n | n | n | n | n | n | x
CC1CCC(NC(=O)COC(=O)c2ccc3ncsc3c2)CC1 (centres undefined) | n | n | n | n | n | 82.7 | 69.2
O=c1c2ccccc2nc(COc2ccccc2)n1/N=C/c1ccc(O)c(O)c1 | n | n | n | n | n | 30.2 | n
CCNC(=O)N1CCN(c2ccc(N3CCN(C(=O)NCC)[C@H](C)C3)c(C)c2)[C@@H](C)C1 | x | x | n | n | x | x | x
c1ccc(CNc2nc(NCCOc3ccccc3)c3sccc3n2)cc1 | x | x | n | n | x | x | x
CCS(=O)(=O)N1Cc2cc(C(=O)NCC3CC3)nc(-c3cccc(-c4cccnc4)c3)c2[C@@H]1CCO | x | x | n | n | x | x | x
O=C(COC(=O)C12CC3CC(CC(O)(C3)C1)C2)Nc1ccc(OC(F)F)cc1 | n | x | n | n | n | 45 | n
O=C(COC(=O)/C=C/c1ccccc1)NCCc1ccc(F)cc1 | n | n | n | n | n | 61.0 | 42.0
COc1ccc(/C=C/C(=O)OCC(=O)NC(C)CCc2ccccc2)cc1 (centres undefined) | n | n | n | n | n | 68.5 | 55.2
O=C(Cc1cccs1)Nc1ccc(S(=O)(=O)Nc2ncccn2)cc1 | n | n | n | n | n | n | x
O=C(COC(=O)c1cccs1)NCCC1=CCCCC1 | n | n | n | n | n | 55.0 | 41.0
COc1ccc(C(=O)NCC(=O)OCC(=O)NC2CCCCCC2)cc1OC | n | n | n | n | n | n | x
CC(=O)Nc1ccc(S(=O)(=O)n2nc(-c3ccc(C)cc3)nc2N)cc1 | n | n | n | n | n | n | x
CC(C)(C)c1ccc(/C=C2\Oc3cc(O)ccc3C2=O)cc1 | n | n | n | n | n | 47 | 36
O=C(CCS(=O)(=O)c1ccc(Br)cc1)N1CCN(c2ccccc2)CC1 | n | n | n | n | n | 32.5 | n
COc1ccc(NC(=O)COC(=O)c2ccc(S(=O)(=O)N3CCCC3)cc2)cc1OC | n | n | n | n | n | n | x
CCCC(=O)N1CCC1(C)C(=O)Nc1cc(C)ccc1C (centres undefined) | x | x | n | n | x | x | x
Cc1c(Cl)cccc1NC(=O)COC(=O)c1ccc(CN2CCCC2=O)cc1 | n | n | n | n | n | 76.0 | 67.4
SMILES | PAFAH1B2 FP inh | pPAFAH inh | ASAP1 GAP inh | ARFGAP1 inh | PAFAH1B3 inh | PAFAH2 FP inh | PAFAH2 confirm | others
CCOc1ccc(S(=O)(=O)N(C)c2ccc(OCC(=O)NCCc3ccc(OC)cc3)cc2)cc1 | n | n | n | n | n | n | x
CC(=O)Nc1cccc(OCCCOc2cccc([N+](=O)[O-])c2)c1 | n | x | n | n | n | n | x
CSc1ccccc1C(=O)OCC(=O)NC1CCCCCCC1 | x | x | n | n | x | x | x
CCCCCCCc1nc2nc(C)c(Br)c(=O)n2[nH]1 | n | n | n | n | n | 38.1 | 34.9
CC(C)=CC(=O)OCC(=O)Nc1ccccc1Cl | n | n | n | n | n | 51 | 40
Nc1nc(NCc2cccs2)nn1-c1ccccc1 | n | n | n | n | n | n | x
O=C(COC(=O)/C=C/c1cccs1)Nc1ccc(F)cc1 | n | n | n | n | n | 81.8 | 82.2
CN1CCN(CC(=O)Nc2sc3c(c2C(=O)Nc2ccccc2)CCCC3)CC1 | n | n | n | n | n | n | x
O=C(COC(=O)c1ccco1)NCc1ccc(Cl)cc1Cl | n | n | n | n | n | 69 | 51
O=C(OCc1ccc(Br)cc1)c1cc([N+](=O)[O-])ccc1N1CCOCC1 | x | x | n | n | x | x | x
CCCCN1CC(COCc2ccccc2)Oc2cc(Br)ccc2S1(=O)=O (centres undefined) | n | x | n | n | n | n | x
O=C(O)C(Cc1ccccc1)N1C(=O)c2c(Cl)c(Cl)c(Cl)c(Cl)c2C1=O (centres undefined) | n | n | n | n | n | 31.7 | n
Nc1ccc(Nc2ccncc2)cc1 | x | x | n | n | x | x | x
CC12CC(O)C3c4ccc(O)cc4CCC3C1CC/C2=N\O (centres undefined) | n | n | n | n | n | n | x
Cc1cccc(C)c1NC(=O)COC(=O)/C=C/c1ccc(S(=O)(=O)N2CCOCC2)cc1 | n | n | n | n | n | 44.9 | n
CCn1c(SCC(=O)N/N=C/C=C/c2ccco2)nnc1-c1ccccc1 | n | n | n | n | n | n | x
COc1cccc(NC(=O)COC(=O)c2sccc2C)c1 | n | n | n | n | n | 82 | 82
COc1cccc(CC(=O)Nc2cc(S(=O)(=O)N3CCOCC3)ccc2OC)c1 | n | x | n | n | n | 38.9 | n
Cc1ccc(C(=O)OCC(=O)NCCC2=CCCCC2)s1 | n | n | n | n | n | 61.1 | 60.2
O=C(CCn1c(=O)oc2ccccc21)Nc1cccc(Cl)c1 | n | n | n | n | n | 43 | n
CC1(C(=O)NS(=O)(=O)C2CC2)CCN(C(=O)COc2ccc(Cl)cc2Cl)C1 (centres undefined) | x | x | n | n | x | x | x
CC(NC(=O)COC(=O)c1ccc(N2CCCC2=O)cc1)c1ccc(F)cc1 (centres undefined) | n | n | n | n | n | 77.5 | 67.7
O=C(NCc1cccs1)c1ccc2sc(COCCO)nc2c1 | x | x | n | n | x | x | x
O=Cc1ccc(OC(=O)CCCCC(=O)Oc2ccc(C=O)cc2)cc1 | n | n | n | n | n | 34.4 | n
O=C(Cc1cccc2ccccc12)Nc1ccc(Br)cc1C(=O)O | n | n | n | n | n | 36.2 | n

Screens as filed in PubChem BioAssay.
